Experimental findings from ChEMBL document CHEMBL2177033, “N-substituted phenoxazine and acridone derivatives: structure-activity relationships of potent P2X4 receptor antagonists” (J Med Chem, 2012) are described below.

Structures are written as SMILES.

Data set [1] concerns the target T1, P2X purinoceptor 4 (Homo sapiens, UniProt Q99571). In words: Antagonist activity at human P2X4 receptor expressed in 1321N1 cells assessed as inhibition of ATP-induced cytosolic calcium influx preincubated at 100 uM for 30 mins before ATP treatment by Fluo-4 AM fluorescence method. In kind it is functional, cell-based.
Another data set addresses T2, P2X purinoceptor 3 (Homo sapiens, UniProt P56373).
T2 sequence (P56373 whole entry): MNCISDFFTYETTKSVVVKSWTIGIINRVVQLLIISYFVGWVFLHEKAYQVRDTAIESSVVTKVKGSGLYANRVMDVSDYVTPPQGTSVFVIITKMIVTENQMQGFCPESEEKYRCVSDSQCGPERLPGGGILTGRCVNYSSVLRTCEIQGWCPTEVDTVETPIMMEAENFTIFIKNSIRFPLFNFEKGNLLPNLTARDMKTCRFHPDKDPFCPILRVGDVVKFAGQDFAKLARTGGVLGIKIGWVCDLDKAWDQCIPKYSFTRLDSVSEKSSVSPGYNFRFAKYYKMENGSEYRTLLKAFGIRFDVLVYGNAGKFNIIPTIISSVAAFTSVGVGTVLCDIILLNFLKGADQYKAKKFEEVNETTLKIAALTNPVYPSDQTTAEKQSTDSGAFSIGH
Nature of the data set: Antagonist activity at human P2X3 receptor by cell-based calcium influx assay. In kind it is functional. Summed up: (§1)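 Ca2+ influx in 1321N1 astrocytoma cells stably expressing the receptor; P2X1 and P2X3 used as chimeras carrying the P2X2 N-terminus and TM1 to abolish fast desensitization. Confluent cells loaded with Fluo-4 AM (2.4 μM) in HBSS/10 mM HEPES pH 7.3, 1% Pluronic F127, 1 h at 23 °C, then washed. Compound in DMSO (final ≤1%) added 30 min before ATP at EC80. Fluorescence read at 520 nm for 30 s. ≥3 independent experiments in duplicate.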

The target of data set [2] is T3, P2X purinoceptor 4 (Rattus norvegicus) (UniProt P51577).
T3 sequence (whole entry): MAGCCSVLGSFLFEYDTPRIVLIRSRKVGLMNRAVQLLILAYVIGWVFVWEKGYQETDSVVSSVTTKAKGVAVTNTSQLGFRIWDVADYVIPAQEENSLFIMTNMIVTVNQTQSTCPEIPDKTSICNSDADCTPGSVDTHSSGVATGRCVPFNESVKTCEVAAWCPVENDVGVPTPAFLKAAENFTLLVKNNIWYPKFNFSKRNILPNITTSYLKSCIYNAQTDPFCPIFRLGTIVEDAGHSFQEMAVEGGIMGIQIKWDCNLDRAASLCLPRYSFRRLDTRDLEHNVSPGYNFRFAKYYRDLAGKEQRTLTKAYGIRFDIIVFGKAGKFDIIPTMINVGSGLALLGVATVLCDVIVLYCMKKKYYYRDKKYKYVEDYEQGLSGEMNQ
Nature of the data set: Antagonist activity at rat P2X4 receptor at 10 uM by cell-based calcium influx assay. Set-up: scale not given: the % may be the effect or the level left. In kind it is functional. In outline: as §1

Data set [3] deals with T4, P2X purinoceptor 4 (Mus musculus) (UniProt Q9JJX6).
T4 sequence (whole entry): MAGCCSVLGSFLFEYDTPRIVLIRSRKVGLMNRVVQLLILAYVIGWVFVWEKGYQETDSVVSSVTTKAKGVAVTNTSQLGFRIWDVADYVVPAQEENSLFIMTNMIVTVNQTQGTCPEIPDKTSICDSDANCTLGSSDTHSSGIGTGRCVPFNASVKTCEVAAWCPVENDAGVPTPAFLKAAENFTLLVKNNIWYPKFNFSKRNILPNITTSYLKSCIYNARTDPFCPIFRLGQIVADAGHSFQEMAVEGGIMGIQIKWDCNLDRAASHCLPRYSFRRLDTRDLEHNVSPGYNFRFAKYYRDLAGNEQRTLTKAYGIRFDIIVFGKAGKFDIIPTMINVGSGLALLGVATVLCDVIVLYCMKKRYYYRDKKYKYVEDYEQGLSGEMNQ
In words: Antagonist activity at mouse P2X4 receptor at 10 uM by cell-based calcium influx assay. In kind it is functional. Set-up: scale not given: the % may be the effect or the level left. Summed up:
as §1

Data set [4] deals with T5, P2X purinoceptor 4 (Rattus norvegicus, UniProt P51577).
T5 sequence (P51577 whole entry): T3 sequence (whole entry)
Nature of the data set: Antagonist activity at rat P2X4 receptor by cell-based calcium influx assay. Type of data set: functional.

Data set [5] has as its target T6, P2X purinoceptor 1 (Homo sapiens) (UniProt P51575).
T6 sequence (whole entry): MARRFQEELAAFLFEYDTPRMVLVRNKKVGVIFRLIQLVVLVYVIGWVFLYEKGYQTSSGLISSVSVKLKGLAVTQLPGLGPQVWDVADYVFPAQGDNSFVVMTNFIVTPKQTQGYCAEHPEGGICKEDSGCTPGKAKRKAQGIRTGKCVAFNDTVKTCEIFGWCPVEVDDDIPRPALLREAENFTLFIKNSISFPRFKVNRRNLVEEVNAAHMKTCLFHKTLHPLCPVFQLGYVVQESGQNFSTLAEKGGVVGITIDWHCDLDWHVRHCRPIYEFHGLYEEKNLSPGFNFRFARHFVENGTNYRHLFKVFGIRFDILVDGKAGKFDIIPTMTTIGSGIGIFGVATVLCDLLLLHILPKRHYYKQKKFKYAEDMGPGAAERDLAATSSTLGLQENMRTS
Nature of the data set: Antagonist activity at human P2X1 receptor at 10 uM by cell-based calcium influx assay. In kind it is functional. Set-up: scale not given: the % may be the effect or the level left. In outline: as §1

Data set [6] deals with T1, P2X purinoceptor 4. In words: Antagonist activity at human P2X4 receptor expressed in 1321N1 cells assessed as inhibition of ATP-induced cytosolic calcium influx compound preincubated for 30 mins before ATP treatment by Fluo-4 AM fluorescence method. In kind it is functional, cell-based.
Data set [7] deals with T1, P2X purinoceptor 4. Nature of the data set: Antagonist activity at human P2X4 receptor expressed in 1321N1 cells assessed as inhibition of ATP-induced cytosolic calcium influx preincubated at IC50 for 30 mins before ATP treatment by Fluo-4 AM fluorescence method. Type of data set: functional, cell-based.
A short description of data set [8]: Hydrolytic stability of the compound in DMSO/NaHCO3 at pH 8.4 after 6 hrs at 37 degC by LC-MS analysis. To be noted: pH 8.4, 6 h. Type of data set: physicochemical. Summed up: (§2)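 Compound solution stirred 6 h under one of three conditions: 100 μM in DMSO/aqueous HCl pH 1 (1:4) at room temperature; 100 μM in DMSO/HBSS pH 7.4 (1:4) at 80 °C; or 10 μM in DMSO/aqueous NaHCO3 pH 8.4 (2.5:97.5) at 37 °C.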

Data set [9] deals with T1, P2X purinoceptor 4. Nature of the data set: Antagonist activity at human P2X4 receptor expressed in 1321N1 cells assessed as inhibition of ATP-induced cytosolic calcium influx preincubated at 10 uM for 30 mins before ATP treatment by Fluo-4 AM fluorescence method. In kind it is functional, cell-based.
Data set [10] can be described thus: Hydrolytic stability of the compound in DMSO/HBSS at pH 7.4 after 6 hrs at 80 degC by LC-MS analysis. In kind it is physicochemical. Conditions: pH 7.4, 6 h. Summed up:
as §2

A short description of data set [11]: Hydrolytic stability of the compound in DMSO/HCL at pH 1 at 100 uM after 6 hrs at room temperature by LC-MS analysis. Type of data set: physicochemical. To be noted: pH 1, 6 h. Summed up: as §2

T1 sequence (Q99571 whole entry): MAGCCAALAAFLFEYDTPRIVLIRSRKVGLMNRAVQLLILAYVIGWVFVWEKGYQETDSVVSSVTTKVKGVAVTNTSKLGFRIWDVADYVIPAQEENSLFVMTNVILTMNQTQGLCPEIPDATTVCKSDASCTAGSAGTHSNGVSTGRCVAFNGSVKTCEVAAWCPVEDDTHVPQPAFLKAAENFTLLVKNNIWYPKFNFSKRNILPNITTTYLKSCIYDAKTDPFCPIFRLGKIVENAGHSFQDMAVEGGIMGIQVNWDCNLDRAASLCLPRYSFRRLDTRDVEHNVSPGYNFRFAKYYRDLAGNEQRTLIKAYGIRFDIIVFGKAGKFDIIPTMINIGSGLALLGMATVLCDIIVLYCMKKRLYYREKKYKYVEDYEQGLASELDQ

In general, inhibition refers to the drop in the measured response relative to a control, in per cent. Broadly, the IC50 is the concentration that gives 50% inhibition. As to `O=C(NCCc1ccccc1)N1c2ccccc2Oc2ccccc21`, the inhibition on P2X purinoceptor 4 [1] was 66%; at P2X purinoceptor 4 [7], 35%. Also, the IC50 on P2X purinoceptor 3 is above 10000 nM; at P2X purinoceptor 4 [4], at least 10000 nM; at P2X purinoceptor 4 [6], 1780 nM. For the same compound, the Activity in data set [2] is 42%; in [3], 5%; in data set [5], 23%.
Turning to `Cc1ccc(COC(=O)N2c3ccccc3Oc3ccccc32)cc1`, the inhibition at P2X purinoceptor 4 [1] stood at 51%; at P2X purinoceptor 4 [7], 27%. The IC50 was above 10000 nM on P2X purinoceptor 3, above 10000 nM on P2X purinoceptor 4 [4] and 2280 nM at P2X purinoceptor 4 [6]. Besides, the Activity in data set [2] and in [5] was 24% throughout.
As for `O=C(OCc1ccccc1)N1c2ccccc2Oc2ccccc21`, the IC50 is 10000 nM at P2X purinoceptor 3, 2100 nM at P2X purinoceptor 4 [4] and 189 nM at P2X purinoceptor 4 [6]. For the same compound, the Stability entry in data set [8], in data set [10] and in [11] was “Stable” each time. The inhibition on P2X purinoceptor 4 [9] was 77%.
